Assay outcomes deposited in PubChem by several laboratories.
The list is not random: actives were taken first. Their share in the collection is about 9.8%.
Lmaj promast = Leishmania major promastigote growth inhibition; 200,000 compounds, 9% hits; inhibition, % at 10 µM; Leishmania major promastigotes, resazurin fluorescence viability; AID 1063; in the data active means inhibition above about 50%;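 further: promastigotes grown with compound for 44 hours at 28 °C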
WT yeast gro inh = growth inhibition of WT yeast, mitochondrial fusion screen | mitochondrial fusion phenotypic screen, WT strain | 190,000 compounds, 2.1% hits | inhibition, % at 10 µM | AID 1362; in the data active means inhibition above about 58%; tested in S. cerevisiae
Rad51 HR inh = Rad51 (human) homologous recombination inhibition | Q06609 | hRad51 DNA strand exchange, fluorescence dequenching | inhibition, % at 10 µM | 200,000 compounds, 0.085% hits;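 active means inhibition above 40% at the single screening dose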;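 further: 0% = DMSO control wells and 100% = blanks with heterologous ssDNA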
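System: human Rad51 nucleoprotein filaments preassembled on unlabelled ssDNA. Reagent: labelled 47-mer dsDNA for strand exchange. Schedule: 30-min compound preincubation and 15-min exchange, both room temperature. Measured by: FRET fluorescence dequenching, excitation 485 nm, emission 520 nm. Read-out: Fluorescence-based percent inhibition, control- and blank-normalised. Benchmarks: plate controls and plate blanks.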
PMI activator = phosphomannose isomerase (human) activation. activation factor at 20 µM. purified human PMI, coupled resazurin fluorescence, 20 min; active compounds read high; 1 = vehicle control, 0 substrate-free wells. AID 1214. 190,000 compounds, 0.005% hits;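 active means activation factor of 2 or more at 20 µM, relative to plate controls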
Target sequence (P34949 whole entry, looked up): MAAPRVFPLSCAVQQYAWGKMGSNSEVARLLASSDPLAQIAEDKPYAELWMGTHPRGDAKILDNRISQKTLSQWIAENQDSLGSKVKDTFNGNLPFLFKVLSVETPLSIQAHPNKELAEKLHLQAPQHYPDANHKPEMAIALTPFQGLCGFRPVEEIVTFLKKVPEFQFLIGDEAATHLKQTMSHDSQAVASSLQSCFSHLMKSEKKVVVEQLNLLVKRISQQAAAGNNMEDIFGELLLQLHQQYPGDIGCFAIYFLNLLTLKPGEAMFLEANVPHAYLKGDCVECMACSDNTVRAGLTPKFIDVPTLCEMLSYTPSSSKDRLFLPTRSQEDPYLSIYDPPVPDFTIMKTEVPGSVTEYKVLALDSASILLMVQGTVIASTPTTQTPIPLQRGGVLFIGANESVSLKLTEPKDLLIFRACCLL
PMI act satM6P = increases human PMI activity with near-saturating mannose 6-phosphate | 190,000 compounds, 0.34% hits | P34949 | coupled PMI enzyme assay, resazurin fluorescence, 20 min; active compounds read high; 1 = untreated enzyme, 0 = substrate-free blank | activation factor at 20 µM;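 active means activation factor of 2 or more at 20 µM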
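Test system: Human PMI in coupled enzyme assay | Input: 15 ng/mL PMI | Medium: HEPES-buffered pH 7.4 with magnesium and detergent | Compound: One concentration, 20 µM, in 1% DMSO | Incubation: Enzyme reaction with compound 20 min at room temperature | Detection: Diaphorase-driven resazurin-to-resorufin fluorescence, excitation 544, emission 590 nm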
Calpain2 inh = calpain II (pig) inhibition; purified calpain II, fluorogenic peptide substrate, 30 min; inhibition, % at 16 µM; 220,000 compounds, 0.37% hits; AID 1236;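 active means inhibition above about 50%, limit read from the data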
The depositor's hits bear a star; i = inactive; / = no result given.

SMILES	Lmaj promast	WT yeast gro inh	Rad51 HR inh	PMI activator	PMI act satM6P	Calpain2 inh
OC1(c2ccc(Br)cc2)CCNCC1	84.4*	9.7	-15.5	1	1	-13.6
O=C(c1ccc([N+](=O)[O-])o1)N1CCOCC1	47.4	-5.3	/	1.1	0.9	-10.8
CCOC(=O)C1CCN(C(c2cc3ccc(C)c(C)c3[nH]c2=O)c2nnnn2C2CCCCC2)CC1 (stereo not drawn)	85.7*	-0.2	-5.5	1.5	1.8	-85.8
CCOC(=O)C(=NCCCN(C)C)NNc1ccc(Br)cc1	66.7*	24.9	/	1.1	1.1	-29.3
Cn1nc(C(F)(F)F)c(-c2cccc(C(F)(F)F)c2)c1NC(=O)Nc1ccc(F)cc1	/	/	-1.9	/	/	13.0
CC1(C)CC(=O)C=C(NCCN2CCN(C(=S)Nc3ccccc3)CC2)C1	/	/	21.3	/	/	-4.4
COc1cccc(C(=O)N2c3ccccc3Sc3ccccc32)c1	13.5	25.6	5.2	0.8	0.9	52.3*
CC(=O)Oc1ccc(-c2cccc(C(=O)Oc3ccccc3)c2)cc1	-0.4	73.7*	11.0	0.9	0.9	23.3
COc1ccc(NC(=O)CSc2nnc(C3CC3)n2N)cc1	-4.4	3.4	-1.8	0.9	0.9	14.4
CCCCC(=O)NC(c1ccco1)c1c(O)ccc2ccccc12 (stereo not drawn)	67.2*	-0.7	-1.8	0.6	0.7	-14.4
CC(O/N=C\c1ccccc1O)C(=O)Nc1ccccc1C(=O)N1CCOCC1 (stereo not drawn)	-3.9	-3.5	3.5	1	1	19.3
CCN(CC)c1ccc(N=Cc2ccc([N+](=O)[O-])o2)cc1	91.2*	31.6	-9.3	0.6	0.4	34.6
OCCCc1nc2ccccc2[nH]1	-5.4	-3.5	/	1	0.9	0.6
COc1ccc(-c2cc(C(F)(F)F)nc(S(=O)(=O)CCCC(=O)Nc3cccnc3Cl)n2)cc1OC	81.6*	-20.7	2.1	1.2	1.1	-53.3
Cc1n[nH]c(C)c1N1C(=O)c2cccc3cc(Br)cc(c23)C1=O	22.3	10.7	-8.3	0.9	0.9	13.3
O=C(NCCSCc1ccc(Cl)cc1)c1cccs1	/	/	5.3	/	/	-0.5
CCn1c(SCC(N)=O)nc2cc(S(=O)(=O)N3CCOCC3)ccc21	-5.3	-5.1	-41.3	1.1	1	-31.5
CCCCC(c1nnnn1CC1CCCO1)N1CCN(c2nc3ccccc3s2)CC1 (stereo not drawn)	98.7*	11.1	7.0	1	1.1	-51.1
CCOC(=O)c1c(C)n(-c2ccc(C)cc2)c2ccc(OCC(O)CNCC3CCCO3)cc12 (stereo not drawn)	100.4*	72.1*	2.9	1	1	-14.5
CCCc1nc(SCC(=O)N2CCCc3ccccc32)c2c(=O)n(C)c(=O)n(C)c2n1	42.1	73.4*	-1.1	0.9	1	62.1*
Cc1c(O)ccc2c(CN3CCN(C/C=C/c4ccccc4)CC3)cc(=O)oc12	/	/	/	/	/	-28.8
CCOC(=O)N1CCC(NC(=S)Nc2ccc3nc(N4CCN(C)CC4)cc(C)c3c2)CC1	15.5	-4.7	-8.4	0.8	0.6	-60.0
O=C(CCCOc1ccc(Cl)cc1Cl)NCCCn1ccnc1	65.7*	3.3	-7.2	1	1	18.1
COC(=O)Cc1cn(-c2ncc(C(F)(F)F)cc2Cl)c2ccccc12	-2.4	84.2*	4.8	1	1	29.2
O=C1CN(c2nc3nonc3nc2N2CCCCC2)CCN1	-7.7	-18.8	-3.1	1.1	1	-14.2
SMILES	Lmaj promast	WT yeast gro inh	Rad51 HR inh	PMI activator	PMI act satM6P	Calpain2 inh
COc1ccccc1N1CCN(c2nc(N)c(C#N)c(CC#N)c2C#N)CC1	0.6	7.5	-6.5	0.9	0.8	-44.2
CN(C)c1ccc(/C=N/N2C(=N)N(c3ccccc3)C(=S)C2=Nc2ccccc2)cc1	0.9	/	/	/	/	/
CCn1c(CNC(=O)Cc2ccc(OC)cc2)nnc1SCCOc1ccccc1	-0.4	-9.3	-7.8	1.1	1	-20.1
CN(CC(=O)OCC(N)=O)S(=O)(=O)c1ccc(Cl)cc1	2.7	-8.5	-1.4	1.4	1.2	-5.3
Cc1ccc(CN2CCc3c(OCC(=O)Nc4cccc(C)c4C)cccc3C2=O)cc1	97.0*	11.5	6.2	1	1	11.1
COc1ccc(C2Nc3ccccc3C(=O)N2O)cc1CN1CCOCC1 (stereo not drawn)	-4.3	2.6	6.8	1.3	1.3	-5.8
CCOc1cc(CNc2ccc(N3CCCCC3)cc2)cc(Br)c1OCC(=O)NC(C)(C)C	24.6	65.4*	5.5	0.7	0.6	8.2
O=S(=O)(c1ccc(Cl)cc1)N1CCN(S(=O)(=O)N2CCCCCC2)CC1	-4.3	-17.0	8.8	1.1	1	-12.5
C/C(=N\NC(=O)CCc1ccccc1)C1C(=O)c2ccccc2C1=O	-3.4	-12.8	-11.0	/	/	7.9
O=C1c2cccc3c(N4CCOCC4)c([N+](=O)[O-])cc(c23)C(=O)N1c1cccc2ccccc12	11.3	9.4	11.0	1.1	1.1	-28.0
COc1ccc(CCn2c(=O)c3cccnc3n(Cc3cccc([N+](=O)[O-])c3)c2=O)cc1OC	12.9	-10.7	-27.1	1	0.9	12.8
Cc1cc(C)cc(OCC(=O)N(Cc2ccc(N(C)C)cc2)C2CCS(=O)(=O)C2)c1 (stereo not drawn)	/	/	/	/	/	6.8
O=C(CCl)NC1CCCc2ccccc21 (stereo not drawn)	6.6	0.4	1.5	1	1	12.6
C/C(=N\NC(=O)c1cccc(Cl)c1)C1C(=O)c2ccccc2C1=O	96.7*	-6.7	/	1.4	1.4	-7.9
CCN(C(=O)C(C)Cl)c1ccccc1 (stereo not drawn)	-6.3	-25.1	7.8	1	1	-16.1
COc1ccc(C(CC(=O)NCc2ccccc2)Sc2n[nH]c(-c3ccc(Cl)cc3)n2)cc1 (stereo not drawn)	52.4*	-18.4	1.0	1.2	1.1	7.2
COCCn1c(CN2CCc3ccccc3C2)nc2c1c(=O)n(C)c(=O)n2C	3.8	8.7	4.7	1	1	-20.1
CCN1CCN(CCCNC(=O)c2ccc(/C=C3/Sc4ccccc4N(Cc4ccccc4F)C3=O)cc2)CC1	97.8*	81.9	-10.0	1.1	1	-138.6
Cc1cc(C)c2nc(N3CCCC(C(=O)N4CCN(c5ncccn5)CC4)C3)sc2c1 (stereo not drawn)	2.7	67.3*	1.4	0.9	1	-75.3
Cc1cc2nc(CS(=O)(=O)c3ccccc3)cc(=O)n2[nH]1	-0.7	-5.5	-2.9	1	1	13.1
COc1ccc(C(=O)c2coc3ccc(O)c(CN4CCCCC4)c23)cc1	8.0	10.6	7.6	0.8	0.8	11.5
